{
  "source": "ChEMBL document CHEMBL1132987",
  "about": "“Phosphorylated morpholine acetal human neurokinin-1 receptor antagonists as water-soluble prodrugs” (J Med Chem, 2000)",
  "key": {"Mustela putorius furo [1]": {"tested_on": "Mustela putorius furo", "assay": "(§1) Dose-dependent reduction in cisplatin-induced vomiting in ferrets at 0.3 mg/kg iv dose", "assay_type": "functional", "method_in_brief": "(§2)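 Ferrets were pretreated intravenously at 0.1, 0.3 or 1.0 mg/kg, then given cisplatin at 10 mg/kg iv. Retches and vomits were counted over a 4 h observation period and reported as mean counts, with n = 4 per group. Vehicle-pretreated controls (n = 4-6) were run alongside.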"}, "Mustela putorius furo [2]": {"tested_on": "Mustela putorius furo", "assay": "(§3) Dose dependent reduction in cisplatin-induced retching in ferrets at 1.0 mg/kg iv dose", "assay_type": "functional", "method_in_brief": "as §2"}, "Cavia porcellus [3]": {"tested_on": "Cavia porcellus", "assay": "Inhibitory dose (ID50) was determined after oral administration followed by resiniferatoxin (RTX) challenge 24 hour before", "assay_type": "functional", "details": "read-out: ID50 (the source's name)", "method_in_brief": "(§4)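 Guinea pigs received the compound orally or intravenously at either 1 h or 24 h before a systemic resiniferatoxin challenge, each line matching its own route and interval. The challenge induces SP-mediated systemic vascular leakage. ID50 (mg/kg) was derived from dose-response data using 2-11 animals per data point.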"}, "Mustela putorius furo [4]": {"tested_on": "Mustela putorius furo", "assay": "(§5) Dose-dependent reduction in cisplatin-induced vomiting in ferrets at 1.0 mg/kg iv dose", "assay_type": "functional", "method_in_brief": "as §2"}, "Mustela putorius furo [5]": {"tested_on": "Mustela putorius furo", "assay": "(§6) Dose-dependent reduction in cisplatin-induced vomiting in ferrets at 0.1 mg/kg iv dose", "assay_type": "functional", "method_in_brief": "as §2"}, "Mustela putorius furo [6]": {"tested_on": "Mustela putorius furo", "assay": "(§7) Dose dependent reduction in cisplatin-induced retching in ferrets at 0.1 mg/kg iv dose", "assay_type": "functional", "method_in_brief": "as §2"}, "Cavia porcellus [7]": {"tested_on": "Cavia porcellus", "assay": "Inhibitory dose (ID50) was determined after intravenous administration followed by resiniferatoxin (RTX) challenge 1 hour before", "assay_type": "functional", "details": "read-out: ID50 (the source's name)", "method_in_brief": "as §4"}, "Cavia porcellus [8]": {"tested_on": "Cavia porcellus", "assay": "Inhibitory dose (ID50) was determined after oral administration followed by resiniferatoxin (RTX) challenge 1 hour", "assay_type": "functional", "details": "read-out: ID50 (the source's name)", "method_in_brief": "as §4"}, "Mustela putorius furo [9]": {"tested_on": "Mustela putorius furo", "assay": "(§8) Dose dependent reduction in cisplatin-induced retching in ferrets at 0.3 mg/kg iv dose", "assay_type": "functional", "method_in_brief": "as §2"}, "Mustela putorius furo [10]": {"tested_on": "Mustela putorius furo", "assay": "inhibitory dose was determined after intravenous administration of the compound.", "assay_type": "functional"}, "[11]": {"assay": "Area under curve (AUC) was determined after intravenous administration in rat at a dose of 2 mg/kg", "assay_type": "ADME, organism-based", "parameters": "dose 2 mg/kg, route intravenous", "details": "in vivo", "method_in_brief": "(§9)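 The parent antagonist was given intravenously to rats (0.2, 2 and 5 mg/kg) or dogs. AUC of the parent was taken from plasma concentration–time data, and values are averages. Plasma levels were measured by HPLC-MS/MS.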"}, "Cavia porcellus [12]": {"tested_on": "Cavia porcellus", "assay": "Dose (ID50) for inhibition of SP-mediated vascular leakage was determined after oral administration followed by resiniferatoxin (RTX) challenge 1 hour", "assay_type": "functional", "details": "read-out: ID50 (the source's name)", "method_in_brief": "as §4"}, "[13]": {"assay": "Area under curve (AUC) was determined after intravenous administration in rat at a dose of 5 mg/kg", "assay_type": "ADME, organism-based", "parameters": "dose 5 mg/kg, route intravenous", "details": "in vivo", "method_in_brief": "as §9"}, "[14]": {"assay": "Area under curve (AUC) was determined after intravenous administration of compound as Bis(N-methyl-D-glucamine) salt in dog at a dose of 2 mg/Kg", "assay_type": "ADME, organism-based, Canis lupus familiaris", "details": "in vivo", "method_in_brief": "(§10)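 The phosphate prodrug, as its bis(N-methyl-D-glucamine) salt, was dosed intravenously to rats (1, 8, 25 mg/kg) and dogs (0.5, 2, 32 mg/kg). The reported AUC is of the released parent antagonist in plasma, given as an average. Plasma prodrug and parent were followed by HPLC-MS/MS.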"}, "[15]": {"assay": "Area under curve (AUC) was determined after intravenous administration in dog at a dose of 0.5 mg/kg", "assay_type": "ADME, organism-based, Canis lupus familiaris", "parameters": "dose 0.5 mg/kg, route intravenous", "details": "in vivo", "method_in_brief": "as §9"}, "[16]": {"assay": "Area under curve (AUC) was determined after intravenous administration of compound as Bis(N-methyl-D-glucamine) salt in dog at a dose of 32 mg/Kg", "assay_type": "ADME, organism-based, Canis lupus familiaris", "details": "in vivo", "method_in_brief": "as §10"}, "[17]": {"assay": "Area under curve (AUC) was determined after intravenous administration of compound as Bis(N-methyl-D-glucamine) salt in dog at a dose of 0.5 mg/Kg", "assay_type": "ADME, organism-based, Canis lupus familiaris", "details": "in vivo", "method_in_brief": "as §10"}, "Mustela putorius furo [18]": {"tested_on": "Mustela putorius furo", "assay": "as §8", "assay_type": "functional", "remark": "listed apart in the source"}, "Mustela putorius furo [19]": {"tested_on": "Mustela putorius furo", "assay": "as §6", "assay_type": "functional", "remark": "listed apart in the source"}, "Mustela putorius furo [20]": {"tested_on": "Mustela putorius furo", "assay": "as §3", "assay_type": "functional", "remark": "listed apart in the source"}, "Mustela putorius furo [21]": {"tested_on": "Mustela putorius furo", "assay": "as §5", "assay_type": "functional", "remark": "listed apart in the source"}, "[22]": {"assay": "Area under curve was determined after intravenous administration of compound as Bis(N-methyl-D-glucamine) salt in rat at a dose 8 mg/kg", "assay_type": "ADME, organism-based", "parameters": "dose 8 mg/kg, route intravenous", "details": "in vivo", "method_in_brief": "as §10"}, "Cavia porcellus [23]": {"tested_on": "Cavia porcellus", "assay": "Dose (ID50) for inhibition of SP-mediated vascular leakage was determined after intravenous administration followed by resiniferatoxin (RTX) challenge 1 hour before", "assay_type": "functional", "details": "read-out: ID50 (the source's name)", "method_in_brief": "as §4"}, "Cavia porcellus [24]": {"tested_on": "Cavia porcellus", "assay": "Dose (ID50) for inhibition of SP-mediated vascular leakage was determined after intravenous administration followed by resiniferatoxin (RTX) challenge 24 hour before", "assay_type": "functional", "details": "read-out: ID50 (the source's name)"}, "Mustela putorius furo [25]": {"tested_on": "Mustela putorius furo", "assay": "as §1", "assay_type": "functional", "remark": "listed apart in the source"}, "[26]": {"assay": "Area under curve was determined after intravenous administration of compound as Bis(N-methyl-D-glucamine) salt in rat at a dose 1 mg/kg", "assay_type": "ADME, organism-based", "parameters": "dose 1 mg/kg, route intravenous", "details": "in vivo", "method_in_brief": "as §10"}, "Mustela putorius furo [27]": {"tested_on": "Mustela putorius furo", "assay": "as §7", "assay_type": "functional", "remark": "listed apart in the source"}, "[28]": {"assay": "Area under curve (AUC) was determined after intravenous administration of compound as Bis(N-methyl-D-glucamine) salt in rat at a dose 25 mg/Kg", "assay_type": "ADME, organism-based", "details": "in vivo", "method_in_brief": "as §10"}, "[29]": {"assay": "Area under curve (AUC) was determined after intravenous administration in dog at a dose of 2 mg/kg", "assay_type": "ADME, organism-based, Canis lupus familiaris", "parameters": "dose 2 mg/kg, route intravenous", "details": "in vivo", "method_in_brief": "as §9"}},
  "data": [
    {"molecule": "CNC[C@H](O)[C@@H](O)[C@H](O)[C@H](O)CO.C[C@@H](O[C@H]1OCCN(Cc2nc(O)n(P(=O)(O)O)n2)[C@H]1c1ccc(F)cc1)c1cc(C(F)(F)F)cc(C(F)(F)F)c1", "values": [
      {"measurement": "Incidence_count", "setting": "Mustela putorius furo [1]", "result": 4},
      {"measurement": "Incidence_count", "setting": "Mustela putorius furo [2]", "result": 2},
      {"measurement": "ED50", "setting": "Cavia porcellus [3]", "result": 0.9, "unit": "mg/kg"},
      {"measurement": "Incidence_count", "setting": "Mustela putorius furo [4]", "result": 1},
      {"measurement": "Incidence_count", "setting": "Mustela putorius furo [5]", "result": 16},
      {"measurement": "Incidence_count", "setting": "Mustela putorius furo [6]", "result": 115},
      {"measurement": "ED50", "setting": "Cavia porcellus [7]", "result": 0.006, "unit": "mg/kg"},
      {"measurement": "ED50", "setting": "Cavia porcellus [8]", "result": 0.016, "unit": "mg/kg"},
      {"measurement": "Incidence_count", "setting": "Mustela putorius furo [9]", "result": 26},
      {"measurement": "ID90", "setting": "Mustela putorius furo [10]", "result": 0.8, "unit": "mg/kg"}
    ]},
    {"molecule": "C[C@@H](O[C@H]1OCCN(Cc2n[nH]c(=O)[nH]2)[C@H]1c1ccc(F)cc1)c1cc(C(F)(F)F)cc(C(F)(F)F)c1", "note": "[APREPITANT]", "values": [
      {"measurement": "AUC", "setting": "[11]", "result": 2.7, "unit": "µg·h/mL"},
      {"measurement": "ED50", "setting": "Cavia porcellus [12]", "result": 0.012, "unit": "mg/kg"},
      {"measurement": "AUC", "setting": "[13]", "result": 6.4, "unit": "µg·h/mL"},
      {"measurement": "AUC", "setting": "[14]", "result": 8.9, "unit": "µg·h/mL"},
      {"measurement": "AUC", "setting": "[15]", "result": 3.8, "unit": "µg·h/mL"},
      {"measurement": "AUC", "setting": "[16]", "result": 370, "unit": "µg·h/mL"},
      {"measurement": "AUC", "setting": "[17]", "result": 1.1, "unit": "µg·h/mL"},
      {"measurement": "Incidence_count", "setting": "Mustela putorius furo [18]", "result": 5},
      {"measurement": "Incidence_count", "setting": "Mustela putorius furo [19]", "result": 13},
      {"measurement": "Incidence_count", "setting": "Mustela putorius furo [20]", "result": 0},
      {"measurement": "Incidence_count", "setting": "Mustela putorius furo [21]", "result": 0},
      {"measurement": "AUC", "setting": "[22]", "result": 6.3, "unit": "µg·h/mL"},
      {"measurement": "ED50", "setting": "Cavia porcellus [23]", "result": 0.002, "unit": "mg/kg"},
      {"measurement": "ED50", "setting": "Cavia porcellus [24]", "result": 0.5, "unit": "mg/kg"},
      {"measurement": "ID90", "setting": "Mustela putorius furo [10]", "result": 0.3, "unit": "mg/kg"},
      {"measurement": "Incidence_count", "setting": "Mustela putorius furo [25]", "result": 1},
      {"measurement": "AUC", "setting": "[26]", "result": 0.57, "unit": "µg·h/mL"},
      {"measurement": "Incidence_count", "setting": "Mustela putorius furo [27]", "result": 90},
      {"measurement": "AUC", "setting": "[28]", "result": 22, "unit": "µg·h/mL"},
      {"measurement": "AUC", "setting": "[29]", "result": 38, "unit": "µg·h/mL"}
    ]}
  ]
}
